Molecules are shown by their SMILES.

What all share (assay type): functional, organism-based
The subject of test [1] is Mycolicibacterium smegmatis. The test is described as follows: Concentration for 100% inhibition of growth of dapsone sensitive Mycobacterium smegmatis 607 strain in vitro. In outline:
(§1)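 M. smegmatis ATCC607-derived strains (one of three used, including a dapsone-sensitive one) were grown in modified Kirchner's medium with 0.5% Tween 80, inoculated with 10^5 viable cells. Drugs were added in DMSO (2% final). Roller tubes were incubated at 37 °C for 72 h. Growth was read as spectrophotometric transmission.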

The subject of test [2] is Mycolicibacterium smegmatis. The experiment in a line: 100% inhibition of growth of rifampicin resistant Mycobacterium smegmatis 607 strain in vitro. In a few lines:
as §1

Test [3] deals with Mycolicibacterium smegmatis. The test is described as follows: 100% inhibition of growth of clofazimine resistant Mycobacterium smegmatis 607 strain in vitro. In outline: (§2)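 Strain: 20× step-up clofazimine-resistant mutant of M. smegmatis ATCC607. 10^5 viable cells inoculated into modified Kirchner's medium with 0.5% Tween 80. Drugs were added in DMSO (2% final in all tubes). Roller tubes were incubated at 37 °C for 72 h. Growth was read as optical transmission in a spectrophotometer.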

Test [4] has as its system Mycolicibacterium smegmatis. The test is described as follows: Concentration for complete inhibition of growth against clofazimine resistant Mycobacterium smegmatis 607 strain in vitro; Precipitation. In a few lines: as §2
The subject of test [5] is Mycolicibacterium smegmatis. The test is described as follows: Concentration for complete inhibition of growth against rifampicin resistant Mycobacterium smegmatis 607 strain in vitro; Precipitation. In outline: as §1

Turning to `CC(C)NCCC/N=c1\cc2n(-c3ccc(Cl)cc3)c3ccccc3nc-2cc1Nc1ccc(Cl)cc1`, the Concentration is 0.3 µg/mL in test [1], 0.2 µg/mL in test [2] and 2 µg/mL in test [3].
Take `OCCNCC/N=c1\cc2n(-c3ccc(Cl)cc3)c3ccccc3nc-2cc1Nc1ccc(Cl)cc1`: the Concentration was determined as 8 µg/mL in test [1], 8 µg/mL in test [2] and 20 µg/mL in test [3].
Take `NCCC/N=c1\cc2n(-c3ccc(Cl)cc3)c3ccccc3nc-2cc1Nc1ccc(Cl)cc1`: the Concentration in test [1] stood at 0.3 µg/mL; in test [2], 0.4 µg/mL; in test [3] it was 1 µg/mL.
For `c1ccc(Nc2cc3nc4ccccc4n(-c4ccccc4)c-3c/c2=N\CCN2CCNCC2)cc1`, in that order: 0.4 µg/mL, 0.4 µg/mL and 1 µg/mL.
The like results for `Clc1ccc(Nc2cc3nc4ccccc4n(-c4ccc(Cl)cc4)c-3c/c2=N\CCN2CCCCC2)cc1` were, in that order, 0.4 µg/mL, 0.5 µg/mL and 10 µg/mL.
For the molecule `CC/N=c1\cc2n(-c3ccc(Cl)cc3)c3ccccc3nc-2cc1Nc1ccc(Cl)cc1`, the Concentration in test [1] turned out to be 2 µg/mL; in test [2] it was 2 µg/mL; in test [3] it was 100 µg/mL.
For the molecule `CCCC/N=c1\cc2n(-c3ccc(Cl)cc3)c3ccccc3nc-2cc1Nc1ccc(Cl)cc1`, the Concentration in test [1] is 3 µg/mL; in test [2], 3 µg/mL; in test [3], 100 µg/mL.
With `Cc1ccc(Nc2cc3nc4ccccc4n(-c4ccc(C)cc4)c-3c/c2=N\C2CCCCC2)cc1`, the Concentration in test [1] is 8 µg/mL; in test [2], 8 µg/mL; in test [3], 100 µg/mL.
For the molecule `CCN1CCCC(/N=c2\cc3n(-c4ccc(Cl)cc4)c4ccccc4nc-3cc2Nc2ccc(Cl)cc2)C1` (centres undefined), the Concentration in test [1] was 0.5 µg/mL; in test [2], 0.5 µg/mL; in test [3] it was 8 µg/mL.
As for `OCCN(CCO)CCC/N=c1\cc2n(-c3ccc(Cl)cc3)c3ccccc3nc-2cc1Nc1ccc(Cl)cc1`, the Concentration in test [1] came out at 0.6 µg/mL; in test [2] it was 1 µg/mL; in test [3], 3 µg/mL.
The like results for `OCCNCC/N=c1\cc2n(-c3ccccc3)c3ccccc3nc-2cc1Nc1ccccc1` were, in that order, 5 µg/mL, 6 µg/mL and 10 µg/mL.
The like results for `Cc1ccc(Nc2cc3nc4ccccc4n(-c4ccc(C)cc4)c-3c/c2=N\CCO)cc1` were, in that order, 4 µg/mL, 8 µg/mL and 12 µg/mL.
Consider `CCOc1ccc(Nc2cc3nc4ccccc4n(-c4ccc(OCC)cc4)c-3cc2=N)cc1`, for which the Concentration in test [1] was 6 µg/mL; in test [4], 100 µg/mL; in test [5], 50 µg/mL.

For the origin of these results see ChEMBL document CHEMBL1124233, “Clofazimine analogues active against a clofazimine-resistant organism” (J Med Chem, 1988).
